According to ChEMBL document CHEMBL1146147, “Study on synthesis and biological activity of a galactosylated piperazinyl porphyrin” (Bioorg Med Chem Lett, 2006):
≈ marks a conversion by molar mass, not a printed value.

Tests used:
[1] = Anticancer activity against human HNE1 cells at 6.25 ug/ml after 18 hrs by MTT assay; format: functional
Outline: (§1)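 Human tumour cells (Bel-7404 liver, MCG stomach, HNE1 nasopharyngeal) exposed to compound in solution for 18 h at 37 °C under air with 5% CO2, either kept in the dark or irradiated at 650 nm, 20 J/cm². Viability read by MTT; activity reported as percent cell death.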

BEL-7404 tumor cell line [2] = assay: Anticancer activity against human Bel7404 cells at 6.25 ug/ml after 18 hrs by MTT assay; format: functional; outline: as §1
[3] = Anticancer activity against human MCG cells at 6.25 ug/ml after 18 hrs by MTT assay; format: functional; outline: as §1
BEL-7404 tumor cell line [4] = assay: Anticancer activity against human Bel7404 cells by MTT assay; format: functional; conditions: read-out: ID50 (the source's name)
Outline: (§2)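 MTT assay of human tumour cell lines (Bel-7404 liver, MCG stomach, HNE1 nasopharyngeal carcinoma) run in the absence of light. ID50 is taken as the concentration giving 50% cell death, in ug/ml.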

[5] = Anticancer activity against human HNE1 cells by MTT assay; format: functional; conditions: read-out: ID50 (the source's name); outline: as §2
BEL-7404 tumor cell line [6] = assay: Anticancer activity against human Bel7404 cells with irradiation at 6.25 ug/ml after 18 hrs by MTT assay; format: functional
Outline: (§3)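 Human tumour cells (Bel-7404, MCG, HNE1) incubated 18 h with compound at 6.25 ug/ml at 37 °C in air with 5% CO2. Cells irradiated at 650 nm, 20 J/cm²; parallel wells kept unirradiated. Cell death rate read by MTT.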

[7] = Partition coefficient of the compound; format: ADME; conditions: octanol/water
Outline: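 Compound distributed between the two non-miscible solvents octanol and water. Reported as the octanol/water partition ratio.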

[8] = Anticancer activity against human HNE1 cells with irradiation at 6.25 ug/ml after 18 hrs by MTT assay; format: functional; outline: as §3
[9] = Anticancer activity against human MCG cells by MTT assay; format: functional; conditions: read-out: ID50 (the source's name); outline: as §2
[10] = Anticancer activity against human MCG cells with irradiation at 6.25 ug/ml after 18 hrs by MTT assay; format: functional; outline: as §3

SMILES: O=c1[nH]cc(F)c(=O)[nH]1 [FLUOROURACIL]
- Activity [1]: 29%
- Activity (BEL-7404 tumor cell line [2]): 29%
- Activity [3]: 29%

SMILES: O=C([C@H](O)[C@@H](O)[C@H](O[C@@H]1O[C@H](CO)[C@H](O)[C@H](O)[C@H]1O)[C@H](O)CO)N1CCN(c2ccc(-c3c4nc(c(-c5ccc(N6CCN(C(=O)[C@H](O)[C@@H](O)[C@H](O[C@@H]7O[C@H](CO)[C@H](O)[C@H](O)[C@H]7O)[C@H](O)CO)CC6)cc5)c5ccc([nH]5)c(-c5ccc(N6CCN(C(=O)[C@H](O)[C@@H](O)[C@H](O[C@@H]7O[C@H](CO)[C@H](O)[C@H](O)[C@H]7O)[C@H](O)CO)CC6)cc5)c5nc(c(-c6ccc(N7CCN(C(=O)[C@H](O)[C@@H](O)[C@H](O[C@@H]8O[C@H](CO)[C@H](O)[C@H](O)[C@H]8O)[C@H](O)CO)CC7)cc6)c6ccc3[nH]6)C=C5)C=C4)cc2)CC1
- IC50 (BEL-7404 tumor cell line [4]): 29 µg/mL (≈ 12.5 µM)
- IC50 [5]: 33 µg/mL (≈ 14.3 µM)
- Activity (BEL-7404 tumor cell line [6]): 96%
- Activity [1]: 19%
- Ratio [7]: 18
- Activity (BEL-7404 tumor cell line [2]): 19%
- Activity [8]: 96%
- Activity [3]: 19%
- IC50 [9]: 35 µg/mL (≈ 15.1 µM)
- Activity [10]: 96%

SMILES: O=C([C@H](O)[C@@H](O)[C@H](O[C@@H]1O[C@H](CO)[C@H](O)[C@H](O)[C@H]1O)[C@H](O)CO)N1CCNCC1 [GALACTOSYLATEDPIPERAZINE]
- IC50 (BEL-7404 tumor cell line [4]): > 50 µg/mL
- IC50 [5]: > 50 µg/mL
- IC50 [9]: > 50 µg/mL

SMILES: Nc1ccc(-c2c3nc(c(-c4ccc(N)cc4)c4ccc([nH]4)c(-c4ccc(N)cc4)c4nc(c(-c5ccc(N)cc5)c5ccc2[nH]5)C=C4)C=C3)cc1
- IC50 (BEL-7404 tumor cell line [4]): 33 µg/mL (≈ 48.9 µM)
- IC50 [5]: 28 µg/mL (≈ 41.5 µM)
- Ratio [7]: 42
- IC50 [9]: 24 µg/mL (≈ 35.6 µM)
